We go through 41 molecules from ChEMBL document CHEMBL4196210, “Depsipeptides Featuring a Neutral P1 Are Potent Inhibitors of Kallikrein-Related Peptidase 6 with On-Target Cellular Activity” (J Med Chem, 2018).

The source made the active and inactive calls. Some results are limits rather than exact numbers.

Broadly, the IC50 is the concentration needed to halve the response being measured. A low value points to higher potency. As usually defined, the half-life is the time needed for the level to fall by half in the phase considered. In general, Ki refers to a measure of affinity in units of concentration, obtained from inhibition or displacement.

One data set has as its target Trypsin (Homo sapiens, UniProt P07477+P07478+P35030). Briefly: Inhibition of trypsin (unknown origin) pre-incubated for 30 mins before N-Boc-FSR-AMC substrate addition and measured after 30 mins. Type of data set: protein assay.
A short description of data set [1]: Stability in DMEM supplemented with 10% (v/v) fetal bovine serum at 10 uM at 37 degC assessed as half life by HPLC-MS method. Type of data set: physicochemical. Particulars: cattle, DMEM with 10% (v/v) fetal bovine serum. In outline: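 Compound at 10 µM (0.2% DMSO) in DMEM with 10% FBS, 2 mM L-glutamine and 1% penicillin/streptomycin, plus 10 µM triazole internal standard, held at 37 °C. Sampled hourly to 10 h, then at 24 h, by HPLC-MS in SIM mode for parent and hydrolysis product.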

The next data set deals with Prothrombin (Homo sapiens, UniProt P00734). Briefly: Inhibition of thrombin (unknown origin) pre-incubated for 30 mins before N-Boc-FSR-AMC substrate addition and measured after 30 mins. In outline:
(§1)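 Inhibitor (1:2 or 1:3 dilutions) or 2% DMSO for 30 min at rt, then N-Boc-FSR-AMC at 20 µM final. Fluorescence (ex 350/em 440) read every 60 s for 30 min. Slopes normalized to DMSO for dose-response; triplicates.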

Another data set concerns the target Coagulation factor X (Homo sapiens, UniProt P00742). Briefly: Inhibition of factor 10a (unknown origin) pre-incubated for 30 mins before N-Boc-FSR-AMC substrate addition and measured after 30 mins. In outline: as §1
For data set [2], the target named is T1, Kallikrein-6 (Homo sapiens, UniProt Q92876). Briefly: Inhibition of KLK6 in human FaDu cells assessed as reduction in cell proliferation at 300 nM incubated for 48 hrs by BrdU incorporation assay. Type of data set: cell-based. The method in brief: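 FaDu cells treated daily for 48 h. Proliferation read as BrdU incorporation; average of 5 independent experiments ± standard deviation.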

The target of a further data set is Kallikrein-7 (Homo sapiens, UniProt P49862). Description: Inhibition of KLK7 (unknown origin) expressed in Pichia pastoris pre-incubated for 10 mins before Leu-Leu-Val-Tyr-AMC substrate addition and measured after 30 mins by fluorescence based assay. In outline:
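KLK7 at 33 nM final in 100 mM phosphate, 0.01% Tween-20, pH 8.5, with inhibitor (1:3 dilutions) or 2% DMSO for 10 min at rt. Reaction started with Leu-Leu-Val-Tyr-AMC at 500 µM final. Fluorescence (ex 380/em 460) read every 60 s for 30 min. Triplicates.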

Another data set has as its target T2, Kallikrein-13 (Homo sapiens, UniProt Q9UKR3).
T2 sequence (Q9UKR3 whole entry): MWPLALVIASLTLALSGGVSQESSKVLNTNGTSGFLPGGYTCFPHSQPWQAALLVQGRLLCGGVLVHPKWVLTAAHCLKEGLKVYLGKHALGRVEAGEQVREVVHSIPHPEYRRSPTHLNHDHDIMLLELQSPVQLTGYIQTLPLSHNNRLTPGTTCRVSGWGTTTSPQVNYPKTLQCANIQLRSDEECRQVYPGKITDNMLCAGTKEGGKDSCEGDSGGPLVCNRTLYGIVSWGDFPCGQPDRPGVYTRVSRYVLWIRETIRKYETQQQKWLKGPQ
Description: Inhibition of KLK13 (unknown origin) expressed in Pichia pastoris pre-incubated for 10 mins before Boc-ValProArg-AMC substrate addition and measured after 30 mins by fluorescence based assay.

The target of another data set is T3, Kallikrein-14 (Homo sapiens, UniProt Q9P0G3).
T3 sequence (Q9P0G3 whole entry): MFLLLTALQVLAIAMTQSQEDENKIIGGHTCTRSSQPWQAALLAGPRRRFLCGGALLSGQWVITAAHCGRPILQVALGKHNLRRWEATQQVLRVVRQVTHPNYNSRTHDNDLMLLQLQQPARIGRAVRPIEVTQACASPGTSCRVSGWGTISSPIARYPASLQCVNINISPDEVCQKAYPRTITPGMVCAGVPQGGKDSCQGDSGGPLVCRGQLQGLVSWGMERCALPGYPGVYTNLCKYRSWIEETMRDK
Description: Inhibition of KLK14 (unknown origin) expressed in Pichia pastoris pre-incubated for 10 mins before Boc-ValProArg-AMC substrate addition and measured after 30 mins by fluorescence based assay.

Another data set has as its target T4, Kallikrein-5 (Homo sapiens, UniProt Q9Y337).
T4 sequence (Q9Y337 whole entry): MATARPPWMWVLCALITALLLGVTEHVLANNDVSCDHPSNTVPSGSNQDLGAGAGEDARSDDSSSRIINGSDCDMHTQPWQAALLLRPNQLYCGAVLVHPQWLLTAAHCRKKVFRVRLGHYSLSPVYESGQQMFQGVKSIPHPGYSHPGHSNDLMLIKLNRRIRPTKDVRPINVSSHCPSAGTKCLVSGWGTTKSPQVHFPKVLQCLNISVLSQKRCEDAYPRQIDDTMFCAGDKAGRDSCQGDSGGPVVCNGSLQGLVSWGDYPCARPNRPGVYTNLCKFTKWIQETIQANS
Briefly: Inhibition of KLK5 (unknown origin) expressed in Pichia pastoris pre-incubated for 10 mins before Boc-ValProArg-AMC substrate addition and measured after 30 mins by fluorescence based assay.

The target of a further data set is T5, Kallikrein-8 (Homo sapiens, UniProt O60259).
T5 sequence (O60259 whole entry): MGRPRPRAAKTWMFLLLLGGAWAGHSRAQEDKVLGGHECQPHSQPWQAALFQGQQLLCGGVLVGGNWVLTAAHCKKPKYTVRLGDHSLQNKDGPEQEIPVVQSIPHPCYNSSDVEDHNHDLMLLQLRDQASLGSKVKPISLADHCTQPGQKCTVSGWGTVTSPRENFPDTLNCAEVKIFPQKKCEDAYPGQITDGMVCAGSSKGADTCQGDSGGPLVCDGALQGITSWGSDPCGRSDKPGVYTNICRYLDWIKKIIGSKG
Briefly: Inhibition of KLK8 (unknown origin) expressed in Pichia pastoris pre-incubated for 10 mins before Boc-ValProArg-AMC substrate addition and measured after 30 mins by fluorescence based assay.

Data set [3] deals with T1, Kallikrein-6. Briefly: Inhibition of human KLK6 expressed in baculovirus/insect cell line system using Abz-KLRSSKQ-EDDnp substrate.
For data set [4], the target named is T1, Kallikrein-6. Briefly: Inhibition of recombinant human KLK6 assessed as Kinact/Ki ratio using Boc-QAR-AMC substrate.

Coagulation factor X, sequence (P00742 41-179 limits assumed): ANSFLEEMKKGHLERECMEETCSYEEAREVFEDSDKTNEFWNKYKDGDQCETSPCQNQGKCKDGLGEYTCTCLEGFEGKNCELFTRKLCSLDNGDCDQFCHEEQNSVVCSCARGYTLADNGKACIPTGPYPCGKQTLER
Coagulation factor X, sequence (P00742 235-488 limits assumed): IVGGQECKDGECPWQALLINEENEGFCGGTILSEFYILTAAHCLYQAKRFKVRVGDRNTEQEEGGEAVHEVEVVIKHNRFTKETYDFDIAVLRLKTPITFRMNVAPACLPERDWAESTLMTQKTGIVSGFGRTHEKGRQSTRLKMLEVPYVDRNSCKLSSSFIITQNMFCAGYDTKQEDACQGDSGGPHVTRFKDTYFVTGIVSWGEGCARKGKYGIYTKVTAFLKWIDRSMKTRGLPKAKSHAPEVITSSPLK
Kallikrein-7, sequence (P49862 whole entry): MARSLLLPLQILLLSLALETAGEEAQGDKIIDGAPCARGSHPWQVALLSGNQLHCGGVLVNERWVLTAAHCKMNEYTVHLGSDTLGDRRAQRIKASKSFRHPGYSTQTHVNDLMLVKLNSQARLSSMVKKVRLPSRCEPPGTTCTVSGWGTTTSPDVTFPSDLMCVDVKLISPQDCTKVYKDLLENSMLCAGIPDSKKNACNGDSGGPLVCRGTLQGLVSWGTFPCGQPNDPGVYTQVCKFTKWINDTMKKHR

Molecule `Cc1nn(-c2ccccc2)c(C)c1NC(=O)COC(=O)Cc1c(C)[nH]c2cnccc12` showed an IC50 on Trypsin of 0.33 µM.

On Trypsin, `Cc1nn(-c2ccccc2)c(C)c1NC(=O)COC(=O)Cc1c(C)[nH]c2ccc(C(=N)N)cc12` showed an IC50 of 19 µM.

Take `Cc1nn(-c2ccccc2)c(C)c1NC(=O)COC(=O)Cn1c(C)cc2ccccc21`: in [1], the half-life at 10 µM is 33.6 min. For the same molecule, the results for the IC50 on Prothrombin, on Coagulation factor X and at Trypsin were over 200 µM, over 200 µM and 38 to 70 µM, respectively.

`Cc1nn(-c2ccccc2)c(C)c1NC(=O)COC(=O)C(C)(C)c1c(C)[nH]c2ccccc12` came in with an IC50 against Trypsin of over 200 µM.

As for `Cc1nn(-c2ccccc2)c(C)c1NC(=O)C(OC(=O)C(C)c1c(C)[nH]c2ccccc12)C(F)(F)F` (centres undefined), the half-life at 10 µM in data set [1] was 101 min. Besides, the IC50 against Trypsin is 61 µM.

For the molecule `Cc1nn(-c2ccccc2)c(C)c1NC(=O)CNC(=O)Cc1c(C)[nH]c2cc(C(=N)N)ccc12`, at Trypsin, the IC50 turned out to be 2.5 µM.

Take `Cc1nn(-c2ccccc2)c(C)c1NC(=O)COC(=O)c1c(C)[nH]c2ccccc12`: at Trypsin, the IC50 was over 200 µM.

`Cc1[nH]c2ccccc2c1CC(=O)OCC(=O)Nc1ccc(N2CCOCC2)cc1` registered an IC50 at Trypsin of over 200 µM.

On Trypsin, `Cc1nn(-c2ccccc2)c(C)c1NC(=O)C(NC(=O)Cc1c(C)[nH]c2ccccc12)C(F)(F)F` (centres undefined) yielded an IC50 of over 200 µM.

On to `Cc1nn(-c2ccccc2)c(C)c1NC(=O)COC(=O)Nc1c(C)[nH]c2ccccc12`, for which, at Kallikrein-6 [2], the outcome was inactive.

With `Cc1[nH]c2ccccc2c1CC(=O)OCC(=O)Nc1cncnc1`, on Trypsin, the IC50 was over 200 µM.

In turn, `Cc1nn(-c2ccccc2)c(C)c1NC(=O)COC(=O)CCc1c(C)[nH]c2ccccc12` returned an IC50 against Trypsin of over 200 µM.

`Cc1nn(-c2ccccc2)c(C)c1NC(=O)COC(=O)Cn1cnc2ccccc2c1=O`: the IC50 on Prothrombin, against Coagulation factor X and at Trypsin was over 200 µM in each case.

At Trypsin, `Cc1nn(-c2ccccc2)cc1NC(=O)CNC(=O)Cc1c(C)[nH]c2ccccc12` returned an IC50 of over 200 µM.

For `C#Cc1[nH]c2ccccc2c1CC(=O)OCC(=O)Nc1c(C)nn(-c2ccccc2)c1C`, the IC50 against Trypsin was over 200 µM.

Turning to `Cc1nn(-c2ccccc2)c(C)c1NC(=O)COC(=O)Cc1c[nH]c2ccccc12`, the half-life at 10 µM in [1] is 27 min. This molecule gave an IC50 on Trypsin of 150 µM.

Turning to `Cc1nn(-c2ccccc2)c(C)c1NC(=O)COC(=O)Cc1c(C)[nH]c2ccc(Cl)cc12`, the IC50 against Trypsin came to 34 µM.

In the case of `Cc1nn(C)c(C)c1NC(=O)CNC(=O)Cc1c(C)[nH]c2cccnc12`, at Trypsin, the IC50 was over 50 µM.

In turn, `Cc1[nH]c2cccnc2c1CC(=O)NCC(=O)Nc1onc(-c2ccccc2)c1C` displayed an IC50 against Trypsin of 50 µM.

At Trypsin, `Cc1nn(-c2ccccc2)c(C)c1NC(=O)COC(=O)Cc1c(C)[nH]c2cccc(Cl)c12` returned a half-inhibitory concentration (IC50) of over 200 µM.

On to `C#Cc1ccc2c(CC(=O)OCC(=O)Nc3c(C)nn(-c4ccccc4)c3C)c(C)[nH]c2c1`, for which, on Trypsin, the IC50 is 24 µM.

Regarding `Cc1nn(-c2ccccc2)c(C)c1NC(=O)COC(=O)Cn1c(=O)oc2ccccc21`, the IC50 against Prothrombin is over 200 µM; on Coagulation factor X, over 200 µM; against Trypsin it was 190 µM.

On to `NCc1ccc(NC(=O)c2c([O-])ccc[n+]2Cc2nccn2Cc2ccccc2)cc1`, for which the IC50 is over 50 µM against Prothrombin, over 50 µM against Coagulation factor X and 0.18 µM at Trypsin.

On to `Cc1nn(-c2ccccc2)c(C)c1NC(=O)COC(=O)Cn1c(C)csc1=O`, for which the IC50 on Prothrombin, against Coagulation factor X and against Trypsin was over 200 µM each time.

With `Cc1nn(-c2ccccc2)c(C)c1NC(=O)COC(=O)C(C)c1c(C)[nH]c2ccccc12` (centres undefined), the half-life at 10 µM in data set [1] is 912 min. The molecule further yielded an IC50 at Trypsin of over 200 µM.

The molecule `Cc1nn(-c2ccccc2)c(C)c1NC(=O)COC(=O)Cc1c(C)[nH]c2ncccc12` had an IC50 on Trypsin of over 200 µM.

Consider `Cc1nn(-c2ccccc2)c(C)c1NC(=O)COC(=O)Cc1c(C)n(C)c2ccccc12`, for which, at Trypsin, the IC50 is over 200 µM.

Consider `Cc1nn(-c2ccccc2)c(C)c1NC(=O)COC(=O)Cc1c(C)[nH]c2cc(C(=N)N)ccc12`, for which the IC50 on Kallikrein-7 was over 0.5 µM; against Kallikrein-13, over 0.5 µM; at Kallikrein-14, 0.008 µM; on Kallikrein-5 it was 0.13 µM; against Trypsin, under 0.001 µM; against Kallikrein-8, 0.21 µM. Also, the half-life at 10 µM in data set [1] is 79.2 min.

In turn, `Cc1nn(-c2ccccc2)c(C)c1NC(=O)COC(=O)C(c1c(C)[nH]c2ccccc12)C(F)(F)F` (centres undefined) showed an IC50 against Trypsin of over 200 µM.

At Trypsin, `Cc1nn(-c2ccccc2)c(C)c1NC(=O)COC(=O)Cc1c(C)[nH]c2ccncc12` displayed an IC50 of 25 µM. In other words, the double-digit micromolar range.

At Trypsin, `Cc1[nH]c2ccccc2c1CC(=O)NCC(=O)Nc1cnn(-c2ccccc2)c1C` registered an IC50 of 34 µM.

As to `Cc1nn(-c2ccccc2)c(C)c1NC(=O)C(OC(=O)Cc1c(C)[nH]c2ccccc12)C(F)(F)F` (centres undefined), in data set [1], the half-life at 10 µM is 25.5 min. On Trypsin, this molecule returned an IC50 of 0.38 µM.

At Trypsin, `Cc1nn(-c2ccccc2)c(C)c1NC(=O)COC(=O)Cc1c(C(C)C)[nH]c2ccccc12` had a concentration for half-maximal inhibition (IC50) of over 200 µM.

`Cc1nn(-c2ccccc2)c(C)c1NC(=O)COC(=O)Cc1c(C)[nH]c2cccnc12` showed an IC50 against Trypsin of 61 µM. That is a double-digit micromolar value.

As for `CC(C)C[C@H](NC(=O)[C@H](CCCNC(=N)N)NC(=O)c1ccc(Cl)cc1)C(N)=O`, the Ki on Kallikrein-6 [3] was 1.5 µM.

In the case of `Cc1nn(-c2ccccc2)c(C)c1NC(=O)COC(=O)Cc1ccccc1`, the IC50 against Prothrombin, against Coagulation factor X and against Trypsin was over 200 µM in each case.

With `Cc1nn(-c2ccccc2)c(C)c1NC(=O)CCOC(=O)Cc1c(C)[nH]c2ccccc12`, the IC50 on Trypsin was over 200 µM.

Consider `C#Cc1cccc2[nH]c(C)c(CC(=O)OCC(=O)Nc3c(C)nn(-c4ccccc4)c3C)c12`, for which the IC50 at Trypsin was over 50 µM.

As to `O=C(Oc1cc(Cl)ccc1Cl)c1cc2cc(Cl)ccc2oc1=O`, the Ratio on Kallikrein-6 [4] stood at 131 M⁻¹ s⁻¹.

`C#Cc1ccc2[nH]c(C)c(CC(=O)OCC(=O)Nc3c(C)nn(-c4ccccc4)c3C)c2c1` yielded a 50% inhibitory concentration (IC50) against Trypsin of 26 µM.

Molecule `Cc1nn(-c2ccccc2)c(C)c1NC(=O)COC(=O)Cn1c(C)nc2ccccc21` returned an IC50 against Trypsin of over 200 µM.
